Data published in article PMC3528315 (The FASEB Journal, 2013).
Entries after “also recorded” stand apart in the source; their conditions may differ. Read-outs that look alike come from different tables or passages of the source.

What was measured:
DA rats = details: cited from earlier work
[1] = tested on: circulating polyclonal anti-MBP Abs from DA rats; format: binding; details: SPR; DA rats immunized with MBP63–81
DA rats with EAE [2] = experiment: EAE treatment with mSUV-encapsulated MBP peptides, disease scores; format: in vivo, Dark Agouti (DA) rats; details: for disease course / therapeutic effect in words: 6 daily s.c. injections from d 7 after EAE induction, mean disease score; for delta: ranking of overall difference in MDS from the placebo group: ascending series, placebo = empty mSUV
[3] = tested on: Spinal cords of DA rats with EAE; experiment: Spinal cord histology, gliosis and demyelination; format: in vivo, Dark Agouti (DA) rats
How it was run: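 Symptomatic EAE DA rats were dosed subcutaneously once daily for 6 d and followed for 28 d. Paraffin-embedded spinal cord sections were stained with hematoxylin–eosin and luxol fast blue and scored blind on 0–3 scales. Gliosis grades were mild (5–10 cells/focus), moderate (10–50 cells/focus) and severe (>50 cells/focus), and demyelination ran from none (0) to severe (3).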

[4] = tested on: autoAbs to full-length MBP; experiment: Serum anti-MBP autoAbs; format: in vivo, DA rats; details: ELISA, vs control/placebo group
How it was run: (§1)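 Wells were coated overnight at 4°C with MBP or Trx-fused MBP peptides (10 μg/ml, 100 mM carbonate/bicarbonate, pH 9.0) and blocked with 2% BSA for 1 h at 37°C. Rat sera were diluted 100- to 50,000-fold in PBS-Tween/0.5% BSA, with 5 USP units/ml heparin for MBP, and incubated 1 h at 37°C. HRP anti-rat (1:4000, 1 h, 37°C) and TMB followed, with a phosphoric acid stop and OD₄₅₀ read-out.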

[5] = tested on: autoAbs to MBP epitope 81–103; experiment: Serum autoAbs; format: in vivo, DA rats; details: ELISA, vs control/placebo group
How it was run: as §1

[6] = tested on: autoAbs to MBP epitope 146–170; experiment: Serum autoAbs; format: in vivo, DA rats; details: ELISA, vs control/placebo group
How it was run: as §1

IL-2 = experiment: Immunostaining of spinal cord for IL-2; format: in vivo, DA rats; details: immunohistochemistry
How it was run: (§2)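 EAE DA rats with symptoms got single daily subcutaneous injections of liposome formulations, reference drug or placebo for 6 d and were followed for 28 d. Spinal cords were fixed, dehydrated and paraffin-embedded, and sections were immunostained for IL-2, IFNγ or BDNF per the antibody makers' protocols. Scoring was blinded, against nonimmunized rats and untreated EAE rats.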

IFNγ = experiment: Immunostaining of spinal cord for IFNγ; format: in vivo, DA rats; details: immunohistochemistry
How it was run: as §2

BDNF = experiment: Immunostaining of CNS / spinal cord for BDNF; format: in vivo, DA rats; details: immunohistochemistry, vs placebo
How it was run: as §2

[7] = tested on: regulatory Th2 cells; BDNF expression; details: cited from earlier work
DA rats with EAE [8] = experiment: EAE treatment with p1 as such or encapsulated in SUV / mSUV; format: in vivo, Dark Agouti (DA) rats; details: s.c.; mean disease score vs no treatment; p1 n=8, p1 SUV n=10, p1 mSUV n=9

## GPBP62–84: fragment of the guinea pig myelin basic protein (HAARTTHYGSLPQKSQRSQDENP; UniProt P25188 62-84, looked up, fragment)
DA rats
  capability to induce EAE in DA rats: capable to induce EAE in DA rats

## GPBP68–88: fragment of the guinea pig myelin basic protein (HYGSLPQKSQRSQDENPVVHF; UniProt P25188 68-88, looked up, fragment)
DA rats
  capability to induce EAE in DA rats: slightly

## MBP62–75: major encephalitogenic peptide in DA rats (WLKQSRSPLPSHAR; UniProt P02688 62-75, looked up, fragment)
DA rats
  immunodominance of encephalitogenic peptide in DA rats: not immunodominant

## MDHARHGFLPRH
[1]
  binding of autoAbs: not detected

## glatiramer acetate [Copaxone]
DA rats with EAE [2]; 6 daily s.c. injections from d 7, Wilcoxon test, P < 0.05
  median maximum disease score vs placebo: significantly differed from the placebo group
DA rats with EAE [2]
  disease course / therapeutic effect in words: significantly suppressed protracted EAE
  delta: ranking of overall difference in MDS from the placebo group: p1 ≪ p2 mSUV ≈ p3 mSUV < p1 mSUV ≈ Copaxone < p123 mSUV
[3]
  degree of demyelination, luxol fast blue staining: reduced
[4]
  serum concentration of autoAbs to full-length MBP: significant decrease
[5]
  serum autoAbs to MBP epitope 81–103: down-regulated
[6]
  serum autoAbs to MBP epitope 146–170: down-regulated
IL-2
  IL-2 in spinal cord: significantly down-regulated
IFNγ
  IFNγ in spinal cord: significantly down-regulated
BDNF
  BDNF in CNS: enhanced production of BDNF
[7]
  induction of regulatory Th2 cells, cytokines and BDNF: known to stimulate BDNF expression
[7]; listed as glatiramer acetate
  induction of regulatory Th2 cells, cytokines and BDNF: induces the population of regulatory Th2 cells to become capable of crossing the BBB and producing anti-inflammatory cytokines IL-4, IL-6, IL-10, and brain-derived neurotrophic factor

## p1: immunodominant MBP peptide MBP46–62, as such (without liposomes) (FGEADANQNNGTSSQDT; UniProt P02686 46-62, looked up, fragment)
DA rats with EAE [8]
  therapeutic effect on EAE: no detectable therapeutic effect
DA rats with EAE [2]
  disease course / therapeutic effect in words: no therapeutic effect; also recorded: no detectable therapeutic activity
  delta: ranking of overall difference in MDS from the placebo group: p1 ≪ p2 mSUV ≈ p3 mSUV < p1 mSUV ≈ Copaxone < p123 mSUV
